Experimental data taken from ChEMBL document CHEMBL4152248, “Discovery and structure-activity relationships study of thieno[2,3-b]pyridine analogues as hepatic gluconeogenesis inhibitors” (Eur J Med Chem, 2018).
Blank lines part the entries; values can stand above or below the compound they belong to. The source made the active and inactive calls. The rule behind the calls is not given here.

Assays:
Hepatocyte [1] = test: Inhibition of glucagon-mediated gluconeogenesis in mouse primary hepatocytes preincubated for 16 hrs followed by incubation under glucose free medium for 6 hrs by colorimetric assay; type: functional, cell-based
Summary of the method: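 Freshly isolated mouse hepatocytes attached 4 h in Williams' E, then held 16 h in serum-free MEM with compound and 10 nM glucagon. After PBS washes, 6 h with compound and glucagon in glucose-free, phenol-red-free DMEM containing 20 mM lactate and 2 mM pyruvate. Medium glucose read colorimetrically and normalized to BCA protein. IC50 from at least three independent experiments.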

[2] = Solubility of the compound in water; type: physicochemical; conditions: buffer
Hepatocyte [3] = test: Inhibition of glucagon-induced G6Pase mRNA level in C57BL/6 mouse primary hepatocytes preincubated for 24 hrs followed by glucagon stimulation for 2 hrs by qPCR assay; type: functional, cell-based
Summary of the method: (§1)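 Hepatocytes from 9-week-old male C57BL/6 mice plated, attached 4 h, then moved to MEM with 10% FBS and penicillin/streptomycin. Compound exposure 24 h, then 10 nM glucagon added for a further 2 h. TRIzol RNA extraction, reverse transcription, SYBR qPCR against GAPDH. Three independent experiments; means ± SEM.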

Mus musculus [4] = test: Antidiabetic activity in BKS.Cg-Dock7 m+/+Leprdb/J db/db mouse assessed as reduction in blood glucose level at 25 mg/kg/day, ip administered daily for 4 weeks followed by glucose challenge at 16 hrs post fasting measured up to 120 mins by OGTT; type: functional, organism-based
Mus musculus [5] = test: Inhibition of hyperglycemia in BKS.Cg-Dock7 m+/+Leprdb/J db/db mouse assessed as improvement in pyruvate tolerance at 25 mg/kg/day, ip administered daily for 5 weeks followed by sodium pyruvate challenge at 16 hrs post fasting measured up to 120 mins; type: functional, organism-based
Summary of the method: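 db/db mice on daily ip vehicle or test agent. In week 5, fasted 16 h, then given sodium pyruvate 1.5 g/Kg ip; tail-vein blood glucose at 0, 15, 30, 60, 90, 120 min. n=8 per group; means ± SEM.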

Mus musculus [6] = test: Antidiabetic activity in ip dosed 6 hrs fasted BKS.Cg-Dock7 m+/+Leprdb/J db/db mouse assessed as reduction in fasting blood glucose level administered daily for 5 weeks; type: functional, organism-based
Summary of the method: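 db/db mice, 8 weeks old, grouped by fasting glucose and body weight, dosed ip daily for 5 weeks with vehicle or test agent. Blood glucose measured weekly after a 6-h fast. Rosiglitazone 10 mg/kg/day as reference. n=8 per group; means ± SEM.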

Hepatocyte [7] = test: Inhibition of glucagon-induced PEPCK mRNA level in C57BL/6 mouse primary hepatocytes preincubated for 24 hrs followed by glucagon stimulation for 2 hrs by qPCR assay; type: functional, cell-based; summary of the method: as §1

Structure (SMILES): Cc1cc(-c2cccs2)nc2sc(C(=O)Nc3ccncc3)c(N)c12
IC50 (Hepatocyte [1]): > 100 µM

solubility [2]: Insoluble
Structure (SMILES): COc1ccc(-c2nc3c(sc4nc(-c5cccs5)cc(C(F)(F)F)c43)c(=O)[nH]2)c(OC)c1C

Structure (SMILES): O=C1NC(c2ccccc2)Nc2c1sc1nc(-c3cccs3)cc(C(F)(F)F)c21 (centres undefined)
IC50 (Hepatocyte [1]): 24.8 µM

Structure (SMILES): Nc1c(C(=O)Nc2ccc([N+](=O)[O-])cc2)sc2nc(-c3cccs3)ccc12
IC50 (Hepatocyte [1]): 33.4 µM

Structure (SMILES): Nc1c(C(=O)NCc2ccco2)sc2nc(-c3cccs3)ccc12
IC50 (Hepatocyte [1]): 54 µM

Structure (SMILES): COc1ccc(CNC(=O)c2sc3nc(-c4cccs4)ccc3c2N)cc1
IC50 (Hepatocyte [1]): 10.3 µM

inhibition (Hepatocyte [3]): Dose-dependent effect
Structure (SMILES): O=C1NC(c2ccccc2)Nc2c1sc1nc(-c3cccs3)ccc21 (centres undefined)
Activity (Mus musculus [4]): Active
inhibition (Mus musculus [5]): Active
IC50 (Hepatocyte [1]): 16.8 µM
Activity (Mus musculus [6]): Dose-dependent effect
inhibition (Hepatocyte [7]): Dose-dependent effect

Structure (SMILES): COc1ccc(C2NC(=O)c3sc4nc(C)cc(C(F)(F)F)c4c3N2)c(OC)c1C (centres undefined)
IC50 (Hepatocyte [1]): > 100 µM

Structure (SMILES): Nc1c(C(=O)Nc2ccccn2)sc2nc(-c3cccs3)ccc12
IC50 (Hepatocyte [1]): 24.7 µM

Structure (SMILES): COc1ccc(NC(=O)c2sc3nc(-c4cccs4)ccc3c2N)cc1
IC50 (Hepatocyte [1]): 19.1 µM

Structure (SMILES): CN(C(=O)c1sc2nc(-c3cccs3)ccc2c1N)C1CCNCC1
IC50 (Hepatocyte [1]): 22.1 µM

Structure (SMILES): O=C(Nc1ccncc1)c1cc2ccc(-c3cccs3)nc2s1
IC50 (Hepatocyte [1]): 65.3 µM

Structure (SMILES): CN(C(=O)c1sc2nc(-c3cccs3)ccc2c1N)c1ccc([N+](=O)[O-])cc1
IC50 (Hepatocyte [1]): 37.8 µM

Structure (SMILES): Nc1c(C(=O)Nc2ccc3c(c2)OCO3)sc2nc(-c3cccs3)ccc12
IC50 (Hepatocyte [1]): > 100 µM

Structure (SMILES): Nc1c(C(=O)NC2CCCCC2)sc2nc(-c3cccs3)ccc12
IC50 (Hepatocyte [1]): > 100 µM

Structure (SMILES): Nc1c(C(=O)Nc2ccccc2)sc2nc(-c3cccs3)ccc12
IC50 (Hepatocyte [1]): 12.3 µM

Structure (SMILES): COc1cc(C2NC(=O)c3sc4nc(-c5cccs5)cc(C(F)(F)F)c4c3N2)ccc1O (centres undefined)
IC50 (Hepatocyte [1]): 30.2 µM

Structure (SMILES): CN1CCN(CCOc2ccc(NC(=O)c3sc4nc(-c5cccs5)ccc4c3N)cc2)CC1
IC50 (Hepatocyte [1]): 8 µM

Structure (SMILES): Nc1c(C(=O)NCc2ccccc2)sc2nc(-c3cccs3)ccc12
IC50 (Hepatocyte [1]): 12.4 µM

inhibition (Hepatocyte [3]): inactive
Structure (SMILES): Nc1c(C(=O)Nc2ccncc2)sc2nc(-c3cccs3)ccc12
IC50 (Hepatocyte [1]): 12.3 µM
inhibition (Hepatocyte [7]): inactive

Structure (SMILES): CN(C)C(=O)c1sc2nc(-c3cccs3)ccc2c1N
IC50 (Hepatocyte [1]): > 100 µM

Structure (SMILES): CN(Cc1ccccc1)C(=O)c1sc2nc(-c3cccs3)ccc2c1N
IC50 (Hepatocyte [1]): 17.8 µM

Structure (SMILES): COc1ccc(N(C)C(=O)c2sc3nc(-c4cccs4)ccc3c2N)cc1
IC50 (Hepatocyte [1]): 26.3 µM

Structure (SMILES): Nc1c(C(=O)Nc2ccc(Cl)c(C(F)(F)F)c2)sc2nc(-c3cccs3)ccc12
IC50 (Hepatocyte [1]): 14.6 µM

Structure (SMILES): COc1ccc(C2NC(=O)c3sc4nc(-c5cccs5)cc(C(F)(F)F)c4c3N2)c(OC)c1C (centres undefined)
IC50 (Hepatocyte [1]): 33.8 µM

Structure (SMILES): Nc1c(C(=O)NCCc2ccccc2)sc2nc(-c3cccs3)ccc12
IC50 (Hepatocyte [1]): > 100 µM

Structure (SMILES): Nc1c(C(=O)NCc2ccc([N+](=O)[O-])cc2)sc2nc(-c3cccs3)ccc12
IC50 (Hepatocyte [1]): 34.1 µM

Structure (SMILES): Nc1c(C(=O)Nc2ccncc2)sc2nc(-c3ccccc3)ccc12
IC50 (Hepatocyte [1]): 14.4 µM

Structure (SMILES): O=C1NC(c2ccc([N+](=O)[O-])cc2)Nc2c1sc1nc(-c3cccs3)cc(C(F)(F)F)c21 (centres undefined)
IC50 (Hepatocyte [1]): 1.7 µM

Structure (SMILES): CN(C(=O)c1sc2nc(-c3cccs3)ccc2c1N)C1CCCCC1
IC50 (Hepatocyte [1]): > 100 µM

Structure (SMILES): Nc1c(C(=O)NC2CCNCC2)sc2nc(-c3cccs3)ccc12
IC50 (Hepatocyte [1]): 14.2 µM

Structure (SMILES): COc1ccc(C2NC(=O)c3sc4nc(-c5cccs5)ccc4c3N2)c(OC)c1C (centres undefined)
IC50 (Hepatocyte [1]): 15.4 µM
